We go through ten compounds from ChEMBL document CHEMBL1150355, “Design and evaluation of a novel series of 2,3-oxidosqualene cyclase inhibitors with low systemic exposure, relationship between pharmacokinetic properties and ocular toxicity” (Bioorg Med Chem, 2008).

The structures appear in SMILES notation. Calls of active or inactive are those of the source. No cut-off for these calls is given here.

In one data set the target is T1, Lanosterol synthase (Homo sapiens, UniProt P48449).
T1 sequence (P48449 whole entry): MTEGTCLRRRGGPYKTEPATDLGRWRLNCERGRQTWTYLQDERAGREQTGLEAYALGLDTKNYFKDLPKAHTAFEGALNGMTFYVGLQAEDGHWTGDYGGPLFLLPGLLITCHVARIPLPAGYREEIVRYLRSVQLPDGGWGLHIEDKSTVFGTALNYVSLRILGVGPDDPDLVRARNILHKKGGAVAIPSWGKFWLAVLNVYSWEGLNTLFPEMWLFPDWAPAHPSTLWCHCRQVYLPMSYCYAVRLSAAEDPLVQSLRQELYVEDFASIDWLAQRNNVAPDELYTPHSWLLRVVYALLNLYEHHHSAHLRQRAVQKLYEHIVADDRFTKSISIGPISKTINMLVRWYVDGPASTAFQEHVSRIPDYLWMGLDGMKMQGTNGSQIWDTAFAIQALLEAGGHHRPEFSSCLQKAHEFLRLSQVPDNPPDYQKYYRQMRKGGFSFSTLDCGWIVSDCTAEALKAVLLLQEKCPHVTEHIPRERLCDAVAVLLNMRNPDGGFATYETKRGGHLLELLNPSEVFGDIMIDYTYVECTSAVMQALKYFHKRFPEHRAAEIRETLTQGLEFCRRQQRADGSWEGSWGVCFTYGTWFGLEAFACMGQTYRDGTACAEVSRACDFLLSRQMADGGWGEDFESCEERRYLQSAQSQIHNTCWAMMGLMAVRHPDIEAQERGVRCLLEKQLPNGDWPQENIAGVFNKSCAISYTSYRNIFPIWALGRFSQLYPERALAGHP
Nature of the data set: Inhibition of 2,3-oxidosqualene-lanosterol cyclase. The method in brief:
(§1)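 HepG2 cells were incubated 24 h with compound in BME with 10% fetal calf serum, then labelled with [14C]mevalonate (7.4 kBq). Lipids were extracted with heptane/isopropanol and separated by TLC. [14C]cholesterol, MES and DES were identified against standards and quantified by phosphorimaging, scoring cholesterol synthesis inhibition together with MES/DES formation.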

A short description of data set [1]: Metabolic stability in rat liver microsomes assessed as intrinsic clearance […]. It is filed as ADME, Microsome. For orientation: Liver microsomes are vesicles of endoplasmic reticulum, rich in cytochrome P450 enzymes.
In data set [2] the test system is Rattus norvegicus. Nature of the data set: Inhibition of neosynthetized cholesterol synthesis in OFA rat liver at 2 mg/kg, po after 3 hrs. It counts as functional. The method in brief:
(§2)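 Male OFA rats dosed orally at 2 mg/kg. Sterol synthesis was labelled by ip [14C]mevalonate (370 kBq) for the final hour, giving 3 h or 8 h total exposure. Lens and liver lipids were extracted with isopropanol, separated by TLC, and cholesterol and MES radioactivity quantified by phosphorimaging. Cholesterol inhibition is relative to vehicle-treated rats, and MES as % of BIBB 515-treated rats (100%).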

Data set [3] concerns Rattus norvegicus. Nature of the data set: Induction of neosynthetized 2,3 mono-epoxysqualene synthesis in OFA rat liver at 2 mg/kg, po after 3 hrs relative to BIBB 515. It counts as functional. The method in brief:
as §2

Data set [4] deals with Rattus norvegicus. The data set can be described thus: Inhibition of neosynthetized cholesterol synthesis in OFA rat lens at 2 mg/kg, po after 3 hrs. It counts as functional. The conditions noted are these: Lens of camera-type eye. In a few lines: as §2
For data set [5], the system named is Rattus norvegicus. The data set can be described thus: Induction of neosynthetized 2,3 mono-epoxysqualene synthesis in OFA rat lens at 2 mg/kg, po after 3 hrs relative to BIBB 515. It counts as functional, Lens of camera-type eye. The method in brief:
as §2

The subject of data set [6] is Rattus norvegicus. The data set can be described thus: Inhibition of neosynthetized cholesterol synthesis in OFA rat liver at 2 mg/kg, po after 8 hrs. It counts as functional. In a few lines:
as §2

In data set [7] the test system is Rattus norvegicus. The data set can be described thus: Induction of neosynthetized 2,3 mono-epoxysqualene synthesis in OFA rat liver at 2 mg/kg, po after 8 hrs relative to BIBB 515. It counts as functional. In a few lines: as §2
In data set [8] the test system is Rattus norvegicus. Nature of the data set: Inhibition of neosynthetized cholesterol synthesis in OFA rat lens at 2 mg/kg, po after 8 hrs. It counts as functional. The conditions noted are these: Lens of camera-type eye. In a few lines: as §2
For data set [9], the system named is Rattus norvegicus. The data set can be described thus: Induction of neosynthetized 2,3 mono-epoxysqualene synthesis in OFA rat lens at 2 mg/kg, po after 8 hrs relative to BIBB 515. It is filed as functional, Lens of camera-type eye. The method in brief:
as §2

Data set [10] can be described thus: AUC (0 to 6 hrs) in OFA rat at 1 mg/kg, iv. It counts as ADME, organism-based. Set-up: time < 6 hr, dose 1 mg/kg, route intravenous. As to conditions: plasma. In a few lines: (§3)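 OFA rats (n = 10) dosed 1 mg/kg by iv bolus via penis vein in 10% DMA/90% PEG200. Plasma and tissue homogenates in borate buffer 0.1 M pH 11.5 were extracted with ethyl ether and analysed by LC. Plasma AUC was computed over 0–6 h.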

A short description of data set [11]: Biodistribution in OFA rat liver at 1 mg/kg, iv after 2 hrs. It counts as ADME, organism-based. Set-up: dose 1 mg/kg, route intravenous. The conditions noted are these: read-out: Drug uptake. The method in brief: as §3
The nature of data set [12]: Biodistribution in OFA rat liver at 1 mg/kg, iv after 6 hrs. It counts as ADME, organism-based. Set-up: dose 1 mg/kg, route intravenous. As to conditions: read-out: Drug uptake. The method in brief: as §3
The nature of data set [13]: Biodistribution in OFA rat eyes at 1 mg/kg, iv after 2 hrs. It counts as ADME, organism-based. Also noted: dose 1 mg/kg, route intravenous. As to conditions: eye, read-out: Drug uptake. In a few lines:
as §3

The nature of data set [14]: Biodistribution in OFA rat eyes at 1 mg/kg, iv after 6 hrs. It counts as ADME, organism-based. Also noted: dose 1 mg/kg, route intravenous. As to conditions: eye, read-out: Drug uptake. In a few lines:
as §3

Data set [15] deals with Rattus norvegicus. Nature of the data set: Ocular toxicity in Sprague-Dawley rat assessed as opacification of anterior lens at 30 mg/kg, po administered once daily for 21 days. It is filed as organism-based, Lens of camera-type eye. Also noted: dose 30 mg/kg, route oral. The conditions noted are these: in vivo, 504 h. The method in brief:
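Sprague–Dawley rats (male and female, n = 3) were dosed orally once daily for 21 days. Anterior lens opacification was scored from 0 to 6 (4 marked, 5 very marked, 6 severe), with histological examination of the eye.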

In data set [16] the test system is Rattus norvegicus. The data set can be described thus: Inhibition of 2,3-oxidosqualene-lanosterol cyclase in male Sprague-Dawley rat assessed as 2,3 mono-epoxysqualene appearance in liver at 2 mg/kg, po administered once daily for 21 days. It counts as functional, organism-based. Set-up: dose 2 mg/kg. In a few lines:
(§4)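 Sprague–Dawley rats (3 per sex) were dosed orally once daily for 21 days. On day 21, 3 h after the last dose, rats were sacrificed and hepatic lipids extracted and separated by TLC. MES was visualised with 5% phosphomolybdic acid in isopropanol, and MES mass quantified by densitometry.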

For data set [17], the system named is Rattus norvegicus. The data set can be described thus: Inhibition of 2,3-oxidosqualene-lanosterol cyclase in female Sprague-Dawley rat assessed as 2,3 mono-epoxysqualene appearance in liver at 2 mg/kg, po administered once daily for 21 days. Set-up: dose 2 mg/kg. It counts as functional, organism-based. The method in brief:
as §4

Data set [18] has as its system Rattus norvegicus. The data set can be described thus: Inhibition of 2,3-oxidosqualene-lanosterol cyclase in male Sprague-Dawley rat assessed as 2,3 mono-epoxysqualene appearance in liver at 10 mg/kg, po administered once daily for 21 days. It counts as functional, organism-based. Set-up: dose 10 mg/kg. The method in brief: as §4
The test system of data set [19] is Rattus norvegicus. The data set can be described thus: Inhibition of 2,3-oxidosqualene-lanosterol cyclase in female Sprague-Dawley rat assessed as 2,3 mono-epoxysqualene appearance in liver at 10 mg/kg, po administered once daily for 21 days. It counts as functional, organism-based. Also noted: dose 10 mg/kg. The method in brief:
as §4

In data set [20] the test system is Rattus norvegicus. The data set can be described thus: Inhibition of 2,3-oxidosqualene-lanosterol cyclase in male Sprague-Dawley rat assessed as 2,3 mono-epoxysqualene appearance in liver at 30 mg/kg, po administered once daily for 21 days. It counts as functional, organism-based. Set-up: dose 30 mg/kg. The method in brief:
as §4

In data set [21] the test system is Rattus norvegicus. Nature of the data set: Inhibition of 2,3-oxidosqualene-lanosterol cyclase in female Sprague-Dawley rat assessed as 2,3 mono-epoxysqualene appearance in liver at 30 mg/kg, po administered once daily for 21 days. It is filed as functional, organism-based. Set-up: dose 30 mg/kg. In a few lines:
as §4

Data set [22] deals with T2, Lanosterol synthase (Homo sapiens) (UniProt P48449).
T2 sequence (whole entry): T1 sequence (P48449 whole entry)
Nature of the data set: Inhibition of 2,3-oxidosqualene-lanosterol cyclase at 200 nM. The method in brief:
as §1

By IC50 is commonly meant the point on the concentration scale where inhibition reaches its midpoint. Higher therefore signals a need for much substance. The term CLint scaled denotes a measure of how fast metabolising enzymes remove a compound, apart from limits set by blood flow. Broadly, the inhibition in vivo is the drop in the measured response relative to a control, in per cent. Low values mean a response near the control, high ones a response far below the control. With `O=S(=O)(c1ccc(Cl)cc1)N1CCN(Cc2ccc(-c3ccncc3)cc2)CC1`, the IC50 at Lanosterol synthase was 0.013 µM. The CLint scaled in data set [1] came out at 1.3 mL/min/g. This compound also gave an inhibition in vivo at 2 mg/kg in the data set with Rattus norvegicus [2] of 66%. In the data set on Rattus norvegicus [3], this compound yielded an Activity of 45%.

As a reminder, the AUC(0-t) is the area under the concentration-time curve up to a stated or last time point. At Lanosterol synthase, `CN1CCN(c2ccc(CN3CCN(S(=O)(=O)c4ccc(Cl)cc4)CC3)cc2)CC1` returned an IC50 of 0.006 µM. In addition, in data set [1], the CLint scaled is 5.4 mL/min/g. Moreover, the inhibition in vivo at 2 mg/kg turned out to be 75% with Rattus norvegicus [2], 67% in the data set with Rattus norvegicus [4], 62% with Rattus norvegicus [6] and 67% in the data set with Rattus norvegicus [8]. For the same compound, the Activity is 111% with Rattus norvegicus [3]; 162% in the data set with Rattus norvegicus [5]; 232% in the data set with Rattus norvegicus [7]; 29% in the data set on Rattus norvegicus [9]; “Toxic” in the data set with Rattus norvegicus [15]; “Toxic” in the data set on Rattus norvegicus [16]. In addition, the Activity result with Rattus norvegicus [17], in the data set with Rattus norvegicus [18], with Rattus norvegicus [19], in the data set on Rattus norvegicus [20] and with Rattus norvegicus [21] was “Toxic” each time. The AUC(0-t) at 6 h in data set [10] was found to be 97 ng·h/mL. For the same compound, the results for the concentration at 2 h in [11] and in data set [13] were 6600 ng/g and 278 ng/g, respectively. Also, the concentration at 6 h in data set [12] amounted to 3270 ng/g; in data set [14], 123 ng/g.

With `O=C(c1ccc(Cl)cc1)N1CCC(=Cc2ccc(C3=NCCO3)cc2)CC1`, the CLint scaled in data set [1] is 2.3 mL/min/g. In addition, the inhibition in vivo at 2 mg/kg came out at 85% in the data set with Rattus norvegicus [2], 79% in the data set with Rattus norvegicus [4], 40% with Rattus norvegicus [6] and 61% in the data set on Rattus norvegicus [8]. For the same compound, the Activity in the data set on Rattus norvegicus [3], in the data set with Rattus norvegicus [5], with Rattus norvegicus [7] and in the data set on Rattus norvegicus [9] was 100% throughout. The AUC(0-t) at 6 h in data set [10] came out at 1030 ng·h/mL. The concentration at 2 h in [11] was 301 ng/g; in [13], under 10 ng/g. The results for the concentration at 6 h in [12] and in [14] were 169 ng/g and under 10 ng/g, respectively.

Compound `CN(C)Cc1ccc(CN2CCN(C(=O)c3ccc(Cl)cc3)CC2)cc1` returned an IC50 against Lanosterol synthase of 0.04 µM.

In the case of `O=C(c1ccc(Cl)cc1)N1CCN(Cc2ccc(-n3cccn3)cc2)CC1`, the outcome in data set [22] was inactive.

`O=C(c1ccc(Cl)cc1)N1CCN(Cc2ccc(-c3ccncc3)cc2)CC1` came in with an IC50 at Lanosterol synthase of 0.003 µM. Also, the CLint scaled in data set [1] is 6 mL/min/g. In the data set with Rattus norvegicus [2], this compound displayed an inhibition in vivo at 2 mg/kg of 64%. The compound also had an Activity in the data set on Rattus norvegicus [3] of 55%.

Turning to `O=S(=O)(c1ccc(Cl)cc1)N1CCN(Cc2cccc(-c3ccncc3)c2)CC1`, the IC50 on Lanosterol synthase was found to be 0.5 µM. In other words, the sub-micromolar range.

In turn, `Clc1ccc(CN2CCN(Cc3ccc(-c4ccncc4)cc3)CC2)cc1` displayed an IC50 at Lanosterol synthase of 0.316 µM. Against the preceding compound, the IC50 is about 1.6-fold lower.

`CN(C)Cc1ccc(CN2CCN(S(=O)(=O)c3ccc(Cl)cc3)CC2)cc1` had an IC50 on Lanosterol synthase of 0.032 µM. Besides, in data set [1], the intrinsic metabolic clearance (CLint scaled) came to 2.5 mL/min/g. This compound also displayed an inhibition in vivo at 2 mg/kg in the data set with Rattus norvegicus [2] of 74%. This compound also registered an Activity in the data set on Rattus norvegicus [3] of 55%.

For the compound `COc1ccc(C(=O)N2CCN(Cc3ccc(-c4ccncc4)cc3)CC2)cc1`, the IC50 against Lanosterol synthase worked out at 2.51 µM.
